Results collected from several papers.
Lines come from different studies, so protocols differ.
Target: Mitogen-activated protein kinase kinase kinase 1 (MAP3K1, Homo sapiens, UniProt Q13233)

`CNC(=O)Nc1ccc2c(c1)[C@@]1(CC2)OC(=O)N(CC(=O)N(Cc2ccc(F)cc2)[C@@H](C)C(F)(F)F)C1=O` has a remaining binding of 95% (cell-free assay; competition with immobilised ligand; 1 µM).
With `CN(CCCC(F)(F)F)c1nccc(-c2cnn3ncccc23)n1` the remaining binding was 75% (binding; 1 µM).
The remaining binding of `COc1ncc2cc3ccccc3nc2c1C#N` is reported as 99% (cell-free assay; competition with immobilised ligand; 5 µM).
The remaining binding of `C[C@H]1CCN(c2nccc(-c3cnn4ncccc34)n2)C1` is reported as 83% (binding; 1 µM).
`COc1cnc(Nc2cccc(S(N)(=O)=O)c2)nc1N1CCN(c2ccccc2)C(=O)C1` has a remaining binding of 96% (binding; competition with immobilised ligand; 1 µM).
`COc1ccnn2ncc(-c3ccnc(N(C)C)n3)c12` gave a remaining binding of 100% (binding; 1 µM).
With `Cc1cc(-n2nc(Cc3cc(F)cc(C(F)(F)F)c3)nc2C)ccc1C(N)=O` the remaining binding was 100% (cell-free assay; competition with immobilised ligand; 1 µM).
The remaining binding of `O=C(NCC1CCOCC1)c1n[nH]cc1NC(=O)c1c(F)cccc1F` is reported as 75% (binding; competition with immobilised ligand; 1 µM).
`Cc1cc(NC(=O)c2cccc(S(F)(F)(F)(F)F)c2)cc(-n2ccn3nc(-c4cccnc4)cc23)c1` has a remaining binding of 90% (cell-free assay; competition with immobilised ligand; 1 µM).
`N[C@H]1CCN(c2nccc(-c3cnn4ncccc34)n2)C1` gave a remaining binding of 98% (binding; 1 µM).
The remaining binding of `CNC(=O)c1ccc(Nc2ncc(C(F)(F)F)c(NCc3nccnc3N(C)S(C)(=O)=O)n2)cc1` is reported as 100% (cell-free assay; competition with immobilised ligand; 0.1 µM).
For `CCN1CCN(Cc2ccc(C(=O)Nc3ccc(C)c(Oc4ccc5c(c4)CC(=O)N5)c3)cc2C(F)(F)F)CC1`, the remaining binding was 100% (binding; competition with immobilised ligand; 1 µM).
For `O=C(NCCCN1CCOCC1)c1ccc(Nc2nccc(-c3cc4ccccc4s3)n2)cc1`, the remaining binding was 92% (binding; competition with immobilised ligand; 1 µM).
`CNC(=O)Nc1ccc2c(c1)CC[C@@]21OC(=O)N(CC(=O)N(Cc2ccc(F)cc2)[C@@H](C)C(F)(F)F)C1=O` has a remaining binding of 68% (cell-free assay; competition with immobilised ligand; 1 µM).
`O=C(NCCCN1CCOCC1)c1ccc(Nc2ncc(Cl)c(-c3ccc(Cl)s3)n2)cc1` gave a remaining binding of 100% (binding; competition with immobilised ligand; 1 µM).
With `Cc1cnn2ncc(-c3ccnc(N(C)C)n3)c2c1` the remaining binding was 91% (binding; 1 µM).
`Cc1cnc(Nc2ccc(C(=O)N3CCC(N4CCCC4)CC3)cc2)nc1-c1cc2ccccc2s1` gave a remaining binding of 70% (binding; competition with immobilised ligand; 1 µM).
The remaining binding of `COc1cnc(Nc2cccc(S(N)(=O)=O)c2)nc1N1CCN(c2ccccc2)CC1` is reported as 100% (binding; competition with immobilised ligand; 1 µM).
With `CS(=O)(=O)N1CCCC(NC(=O)[C@H](CCC2CCCCC2)NC(=O)c2ccc(CNc3ncnc4c3nnn4-c3ccccc3)cc2)C1` (stereo partly shown) the remaining binding was 81% (cell-free assay; competition with immobilised ligand; 0.1 µM).
For `F[C@@H]1CCN(c2nccc(-c3cnn4ncccc34)n2)C1`, the remaining binding was 100% (binding; 1 µM).
With `CO[C@@H](C)c1c(Nc2ccc([C@H](N(C)C(=O)C3CCS(=O)(=O)CC3)C(F)(F)F)cc2)cnc2cc(Cl)nn12` the remaining binding was 100% (cell-free assay; competition with immobilised ligand; 1 µM).
`FC(F)(F)Oc1cccc(-c2cnc3ccc(-c4ccncc4)nn23)c1` has a remaining binding of 80% (cell-free assay; competition with immobilised ligand; 5 µM).
